Laboratory results: ChEMBL document CHEMBL3244405, “Imidazo[4,5-f]quinolines. 4. Synthesis and anthelmintic activity of a series of imidazo[4,5-f]quinolin-9-ols” (J Med Chem, 1978)
The source made the active and inactive calls. No cut-off for these calls is given here.

Tests used:
Rodentolepis nana [1] = experiment: Anthelmintic activity against Hymenolepis nana infected in mouse assessed as reduction in worm burden at 50 mg/kg bid for 5 days relative to control; assay type: functional; parameters: scale not given: the % may be the effect or the level left
Method in brief: (§1)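 Mice carried the tapeworm *H. nana* and were dosed at 300, 100, 50, 25, 10, 5 or 2.5 mg/kg. Activity was read as percent reduction in worm burden, and significance was tested by Mann-Whitney U test. The rest of the procedure follows an earlier publication.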

Rodentolepis nana [2] = experiment: Anthelmintic activity against Hymenolepis nana infected in mouse assessed as reduction in worm burden at 10 mg/kg bid for 5 days relative to control; assay type: functional; method in brief: as §1
Rodentolepis nana [3] = experiment: Anthelmintic activity against Hymenolepis nana infected in mouse assessed as reduction in worm burden at 100 mg/kg bid for 5 days relative to control; assay type: functional; parameters: scale not given: the % may be the effect or the level left; method in brief: as §1
Rodentolepis nana [4] = experiment: Anthelmintic activity against Hymenolepis nana infected in mouse assessed as reduction in worm burden at 300 mg/kg bid for 5 days relative to control; assay type: functional; parameters: scale not given: the % may be the effect or the level left; method in brief: as §1
Rodentolepis nana [5] = experiment: Anthelmintic activity against Hymenolepis nana infected in mouse assessed as reduction in worm burden at 25 mg/kg bid for 5 days relative to control; assay type: functional; parameters: scale not given: the % may be the effect or the level left; method in brief: as §1
Canis familiaris [6] = experiment: Toxicity in beagle dog assessed as emesis at 50 to 150 mg/kg, po; assay type: organism-based, Canis lupus familiaris; parameters: dose 50-150 mg/kg, route oral; conditions: in vivo
Method in brief: (§2)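 Beagles infected with *T. pisiformis*, aged from puppies to 2–3 years, received single oral doses of 50–150 mg/kg body weight. Readouts were worm clearance plus observation for emesis and other untoward clinical signs.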

Canis familiaris [7] = experiment: Toxicity in beagle dog assessed as untoward clinical signs at 50 to 150 mg/kg, po; assay type: organism-based, Canis lupus familiaris; parameters: dose 50-150 mg/kg, route oral; conditions: in vivo; method in brief: as §2
Syphacia obvelata [8] = experiment: Anthelmintic activity against Syphacia obvelata infected in mouse assessed as reduction in worm burden at 10 mg/kg bid for 5 days relative to control; assay type: functional; parameters: scale not given: the % may be the effect or the level left
Rodentolepis nana [9] = experiment: Anthelmintic activity against Hymenolepis nana infected in mouse assessed as reduction in worm burden at 2.5 mg/kg bid for 5 days relative to control; assay type: functional; parameters: scale not given: the % may be the effect or the level left; method in brief: as §1
Taenia pisiformis = experiment: Anthelmintic activity against Taenia pisiformis infected in beagle dog assessed as complete parasite clearance at 50 to 150 mg/kg, po after 10 days; assay type: functional, organism-based; method in brief: as §2
Moniezia = experiment: Anthelmintic activity against Moniezia species infected in sheep assessed as complete parasite clearance at 50 mg/kg for 3 days administered as drench solution; assay type: functional, organism-based; parameters: dose 50 mg/kg
Method in brief: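 Sheep were naturally infected. Drug was mixed with water and sonified to a creamy consistency, then given as a drench. Animals were sacrificed 3 days after dosing and the intestines were examined for worms.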

Taenia crassiceps = experiment: Anthelmintic activity against Taenia crassiceps infected in beagle dog assessed as complete parasite clearance at 100 mg/kg after 9 days; assay type: functional, organism-based; parameters: dose 100 mg/kg
Method in brief: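 Dogs received a recently isolated *T. crassiceps* strain as 40 cysts per dog, taken from mice and given perorally in gelatin capsules to young beagles. On day 37, drug was given in gelatin capsules, three dogs per test. Dogs were sacrificed 9 days after treatment, and intestinal scolices were counted as worms recovered at necropsy.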

Syphacia obvelata [10] = experiment: Anthelmintic activity against Syphacia obvelata infected in mouse assessed as complete parasite clearance at 50 mg/kg bid for 5 days; assay type: functional, organism-based; parameters: dose 50 mg/kg
Rodentolepis nana [11] = experiment: Anthelmintic activity against Hymenolepis nana infected in mouse assessed as reduction in worm burden at 5 mg/kg bid for 5 days relative to control; assay type: functional; parameters: scale not given: the % may be the effect or the level left; method in brief: as §1
Mus musculus = experiment: Toxicity in mouse infected with Hymenolepis nana at 300 mg/kg bid for 5 days; assay type: organism-based; parameters: dose 300 mg/kg; conditions: in vivo, 120 h

Structure (SMILES)	Activity (Rodentolepis nana [1])	Activity (Rodentolepis nana [2])	Activity (Rodentolepis nana [3])	Activity (Rodentolepis nana [4])	Activity (Rodentolepis nana [5])	Activity (Canis familiaris [6])	Activity (Canis familiaris [7])	Activity (Syphacia obvelata [8])	Activity (Rodentolepis nana [9])	Activity (Taenia pisiformis)	Activity (Moniezia)	Activity (Taenia crassiceps)	Activity (Syphacia obvelata [10])	Activity (Rodentolepis nana [11])	Activity (Mus musculus)
Cc1cc(O)c2c(ccc3nc(-c4ccccc4)[nH]c32)n1	94%	inactive	93%	100%	77%										
Cc1cc(O)c2c(ccc3nc(-c4ccco4)[nH]c32)n1 [FURODAZOLE]	100%	75%	100%	100%	100%	Toxic	Toxic	68%	35%	Active	Active	Active	Active	57%	
Cc1ccc(-c2nc3ccc4nc(C)cc(O)c4c3[nH]2)cc1			inactive	70%											
Cc1nc2ccc3nc(-c4ccccc4)[nH]c3c2c(O)c1C	94%		100%	100%	inactive										
Oc1cc(-c2ccccc2)nc2ccc3nc(-c4ccccc4)[nH]c3c12	82%		100%	100%	inactive										
CCCCCCOc1ccc(C(=N)N(CCCC)CCCC)c2ccccc12 [BUNAMIDINE]	59%	inactive	100%		30%										Toxic
Cc1cc(O)c2c(ccc3nc(-c4ccccc4Cl)[nH]c32)n1	75%		100%	100%	inactive										
Oc1c2c(nc3ccc4nc(-c5ccccc5)[nH]c4c13)CCC2	41%		100%	100%	inactive										
